Data reported in the EternaBench riboswitch data.

Test system: MS2 coat protein
Assay: apparent Kd, MS2 coat protein; higher = weaker binding; RNA-MaP array; FMN 200 µM where present
Procedure, shortened: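 The apparent Kd comes from binding curves fitted cluster by cluster, filtered, and summarised as a median. Those curves followed SNAP-549-labelled MS2 coat protein from 0.7 or 1.5 nM, doubling to 3 µM, on Illumina sequencing-chip clusters where stalled E. coli RNA polymerase had transcribed the designs, without and then with constant ligand. The buffer was 100 mM Tris-HCl pH 7.5, 80 mM KCl, 4 mM MgCl2, BSA, DTT, yeast tRNA and Tween-20, and green signal was normalised to red-channel RNA signal and control-cluster median Fmax.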

[1] = designed as: OFF switch for flavin mononucleotide, no ligand
[2] = ligand present: flavin mononucleotide, designed as: OFF switch for flavin mononucleotide
[3] = designed as: ON switch for flavin mononucleotide, no ligand
[4] = ligand present: flavin mononucleotide, designed as: ON switch for flavin mononucleotide

Sequence | apparent Kd [1] [nM] | apparent Kd [2] [nM] | apparent Kd [3] [nM] | apparent Kd [4] [nM]
ACAUGUACAGGAUAUACAUGAGUGAUACACGUAUUUCCACUACAUGAGGAUCACCCAUGUAGAAGGGUACAUGA | 50.2 | 19.5 | – | –
ACAUUUUAUGCAGGAUAUUGACAUAUAUUUAAACAAGAAGGGCAUUACAUGAGGAUCACCCAUGUUAUAUUGGUAUAUAAGUUC | 17.4 | 14.8 | – | –
ACCAAUGCAGGAUAUACAUGAGGAUCACCCAUGUAUAACCUACAUAGGUGAUCCUCAUGUAGAAGGGCAUUGGA | 12.8 | 10 | – | –
ACCAGGGAUUCAGGAUAUAUUAGCCGAGGCCGCGUAGAAGGGAAAUCCUGACAUGAGGAUCACCCAUGUCGACCCGCCUUCCAC | – | – | 22.8 | 24.2
ACCAGUGACACAGGAUAUCCGUGCAUGUAGCACGGAGAAGGGUGUUCCAAUCAACUCACAUGAGGAUCACCCAUGUGCUACUUG | – | – | 176 | 59.8
ACCAUUUACUAAUCCUCUAUACAUGAGGAUCACCCAUGUUUUGAGGAUAUCAUCGUUCGCCGCGUUGAGAAGGCAAAACAUUCG | 18.7 | 52.9 | – | –
ACCAUUUACUAGUUUUCUAUACAUGAGGAUCACCCAUGUUUUGAGGAUAUCAGCGUGAAACACGCUGAGAAGGCAAAACAUUCG | 181 | 342 | – | –
ACCCGACAUGAGGAUCACCCAUGUAAACAAUCAUGAGGAUAUCCGGAGCAAGUGCUCCAGGGAGAAGGCAUAAAAG | – | – | 76.3 | 42.2
ACCGAAUGAACAUGAGGAUCACCCAUGUACCCGAAAGGGAAUGAGGAUAUCGAUAGCAAAGCUAUCGAGAAGGCAUGGGUCGGU | – | – | 573 | 169
ACCGCUCGAGGAUAUACAUGAGGAUCACCCAUGUAACCCAGAAGCAAGGCCUCAGGAUGUAGAAGGCGACGCAA | 14 | 14.2 | – | –
ACCUCACAUGAGGAUCACCCAUGUCAGGAUAUUCAAACAGGCGGAACUCCGCCUUCUCGAAGAAGGGACAUUAA | 16.2 | 72.4 | – | –
ACCUCACAUGAGGAUCACCCAUGUUAGGAUAUCUCGAUGCUCCGCGGGCGGGAGCAUCAGAGAAGGAACGUGCA | 20.1 | 21.8 | – | –
ACCUUACAUGAGGAUCACCCAUGUUAGGAUAUCUCGCUUGCGCAAUCACAGCACAAGCAGAGAAGGGACGCGGG | 28.1 | 32.5 | – | –
ACGACUAGAGGAUAUACAUGAGGAUCACCCAUGUAACUGUCAGGAGACUGACGGAGAUGUAGAAGGCUAGUCGA | 16.6 | 39.2 | – | –
ACGAGACUCGUGAGGAUAUCGUGUUGUAAGCAGAUCGAGAAGGCACAUGAGGAUCACCCAUGUUUACUGCCACA | 17 | 21.9 | – | –
ACGAGGGUUACAGGAUAUGAAGCUAAAACGGCGUUAGAAGGGUAUACAGAGUUACAUGAGGAUCACCCAUGUUGUGACUUCGAA | 33.6 | 41 | – | –
ACGCCCUGAGGAUAUCUCAUCCCGCACAUGAGGAUCACCCAUGUUCUCCUCCGGGCUCCGAGAGAAGGCAGGCCCA | 54.7 | 95.2 | – | –
ACGCUUUGGGAGAAGGUACGUUAAUUUUUUUCCACAUGAGGAUCACCCAUGUAAGGAUAUCCCGUCGUUAAAUAGGCUACAGCA | 9.59 | 9.37 | – | –
ACGGAACAUGAGGAUCACCCAUGUAUCUGAAAUAUGGACUCACAGGAUAUCCAGAGUUGCCAAUCGGAGAAGGGUGACUCCAGA | – | – | 20.1 | 16.7
ACGGCAGUCGAAGGAUAUGGUUACAUGAGGAUCACCCAUGUCUAGGGUCUAAUUAGGUAUAAUUACCAGAAGGUCGAAGGCCUA | 90.5 | 123 | – | –
ACGGCUUAGUCAGGAUAUACAAGAUUGUGAGACUACAUGAGGAUCACCCAUGUAGAAGGGACUAAUCGUCUGAACAUUGCUUUC | 7.58 | 22.1 | – | –
ACGGUGGUCACAGGAUAUCCGGCCCGCGUGCCUGGAGAAGGGUGACUCAGAACCACAUGAGGAUCACCCAUGUGCCUUACCGUA | – | – | 52.6 | 23.9
ACGUACUGAGGAUAUACGAACAUGUCAAAAGACGUGAAGGGACAUGAGGAUCACCCAUGUAGAAGGCAGUACGA | 42.2 | 194 | – | –
ACGUAUCGUGUAGGAUAUGACACAGGAAACUGGUCAGAAGGACAUGAGGAUCACCCAUGUAGAGUAUGUUAGGAUGACGUAUGC | 43 | 261 | – | –
ACGUCGAGCCAGAAGGCAACAUGAGGAUCACCCAUGUAGUCCGGCUCGUGUUGAGGAUAUGGCACCCGCGCGGAAGGCGCAGGU | 5.12 | 6.62 | – | –
ACGUGUCGUGUAGGAUAUGACACAGGAAACUGGUCAGAAGGACAUGAGGAUCACCCAUGUAAAAUGUUUAAGAAUGACGUAUGC | 49.3 | 94.9 | – | –
ACGUGUCGUGUAGGAUAUGACACAGGAAACUGGUCAGAAGGACAUGAGGAUCACCCAUGUAGAGUGUGUUAGGAUGACGUAUGC | 51.9 | 199 | – | –
ACGUGUUAUACAGGAUAUGUAUAGGUAUAAUCAUACAGUUAUUAAUUAAUGACAGAAGGGUAAACAUGAGGAUCACCCAUGUCA | 511 | 248 | – | –

Sequence | apparent Kd [1] [nM] | apparent Kd [2] [nM] | apparent Kd [3] [nM] | apparent Kd [4] [nM]
ACUAAUAGAGGAUAUACAGUUUAUUACAUGAGGAUCACCCAUGUUCUUCAAUGUAUAUAAGUAGAAGGCUAUGGAA | 43.3 | 187 | – | –
ACUAAUUAGUGAGGAUAUACAUAAUUUAUAACUGUAGAAGGCACAAACCUCAAUACAUGAGGAUCACCCAUGUGGUAUAUAAAU | 244 | 434 | – | –
ACUAUACGAGGAUAUGCUGUCAGUACUCCGAGGUUAGUUUGACAUGAGGAUCACCCAUGUAGAAGGCGUUUACU | 24.8 | 22.2 | – | –
ACUAUAUAUGAGAAGGUGAAGUGGAAACAUGAGGAUCACCCAUGUAAUACGAAGCGUAUUUUUAUCAAGGAUAUCAUAUAUAGA | – | – | 10.2 | 8.02
ACUCGACAUGAGGAUCACCCAUGUGAGGAUAUGGCCUGUUUGGCGUGUGCUGGCUCUGUCAGAAGGCGCGUGGG | 41.7 | 89.3 | – | –
ACUGACAUGAGGAUCACCCAUGUCUUGAAUAGGUCAAAUUCACAGGAUAUGCACUUGGACAGGGUGCAGAAGGGUGAUGCAAUG | – | – | 57 | 12.2
ACUGGUCGAGGAUAUACAUGAGGAUCACCCAUGUCGAUCAACCAGCGAUAGCUGGAAUGUAGAAGGCGACCAGU | 200 | 446 | – | –
ACUUAUCAUGUAGGAUAUGCGUGGCGAAGCUAUGCAGAAGGACAUGAGGAUCACCCAUGUUUUAGCGUCUGCGUACAGAUGCGU | 54 | 192 | – | –
ACUUUACAUGAGGAUCACCCAUGUUUUGGUGGAUCAGGAUAUAAAUUGAAUGAGUUUUAGUUAGAAGGGAUAUUUA | – | – | 89.8 | 99
AGAAACUACGAGAAGGACAUGUGGUCCUUCAGUUACAUGAGGAUCACCCAUGUAGGAUAUCGUAGUUUCAGGAUCGUGAGAUCC | 42 | 12.5 | – | –
AGAAACUAGGAGAAGGACAUAUGACCAAGACGAAACAUGAGGAUCACCCAUGUAGGAUAUCCUAGUUUCAGGAUCGUGAGAUCA | 5.47 | 7.97 | – | –
AGAAUGAUGUCAGGAUAUGACGCUGAGAGCACGUCAGAAGGGACAUGAGGAUCACCCAUGUCGGGCUAAUGAAGCUAUGGCACU | 8.86 | 11.7 | – | –
AGACCGCUACGCCGGUUUCACGCACAGGAUAUGCGGUUACAUGAGGAUCACCCAUGUGGCCAUGUGCAGAAGGGUGGUUCGUGC | – | – | 21.2 | 14.9
AGACCGCUACGCCGGUUUGACGCACAGGAUAUGCGGUUACAUGAGGAUCACCCAUGUGGCCAUGAGUAGAAGGGUGGUUCGUCC | – | – | 49.9 | 39.1
AGAGAGAGACAGAAGGGCAAGCUCGAUUGCGGAGAAAGCGAUCGAGCUUGCAGGAUAUGUUGAACAUGAGGAUCACCCAUGUCA | – | – | 7.49 | 7.62
AGAGCCUCGUGAGGAUAUACAUGAGGAUCACCCAUGUAAUAAGAUCAACGGAGGAAACUCCGAAUGUAGAAGGCACGAGGCUCA | 37.2 | 423 | – | –
AGAGUGUCAGGAUAUCCUGCUGUGCGGAAUAUGUAUUCACGGGAGAAGGGACAUGAGGAUCACCCAUGUUUGAG | 20.6 | 20.8 | – | –
AGAGUGUGAGGAUAUAUGGUGCAGAUGAAGGGAUAGAAGGAGUAGAAGGUACAUGAGGAUCACCCAUGUUAGGA | 27.4 | 21.7 | – | –
AGAUAACAUGUAGGAUAUCGAGGCCUGAGGCCUCGAGAAGGACAUGAGGAUCACCCAUGUAGUUGUACUAUGGGAUCACGCACU | 620 | 186 | – | –
AGAUAAGUCACAGGAUAUUCCUACAUUAAUAUGGAAGAAGGGUGAGCAUGAUUCGAUACAUGAGGAUCACCCAUGUAUCCGCGA | – | – | 78.4 | 19.7
AGAUAGGACAGAGGAUAUACGUGCUAGAGAUACUAGCAAAAUUUCCUCACAUGAGGAUCACCCAUGUAGAAGGCUGUCCUAUCG | 15.6 | 436 | – | –
AGAUCCUGAGUCAGGAUAUAGAGACGGUAGUCGGGCUAGAAGGGACAUGAGGAUCACCCAUGUGGGUUCGGGCC | 14.2 | 19.3 | – | –
AGAUCGAGUGUGAGGAUAUUGACCGGACGACCCAUCGAGAAGGCACAUGAGGAUCACCCAUGUGAUUCGGUUUA | 15.2 | 32.5 | – | –
AGAUGUGAACAUGAGGAUCACCCAUGUGACUAGGUAUAUUUCAGAAGGCAUUUAUAGAGAUUAUAUGAGGAUAUGAAGUUUUAA | – | – | 12.7 | 6.59
AGAUUUUUACAUGAGGAUCACCCAUGUUAAUAGGUGUUUGUCAGAAGGCAUUAUGAGAGAAUUAAUGAGGAUAUGAAGUUUCAU | – | – | 40.4 | 27.8
AGCACGAAAGUGCAACGAUGUACGAGAAGGACAUGAGGAUCACCCAUGUUGCUGUAACAGCACAUGUAGGAUAUCGUACAUCGA | 166 | 180 | – | –
AGCAUGCUAGGAUAUACGGGACAUUAGGGUUCGUUGUAUGGACAUGAGGAUCACCCAUGUAGAAGGAGCGUGCA | 28 | 99.8 | – | –
